# Bioassay records: PubChem, several laboratories
# Compounds with a hit are over-represented: about 2.9% of the library has one in this group of screens.
# SENP6 block = blocks the human protease SENP6; 1.8% of 330,000 active; Q9GZR1; inhibition, % at 10 µM; Recombinant SENP6 catalytic domain, aminoluciferin luminescence;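 active = inhibition above about 50% at the single tested dose, limit read from the data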;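 note: plate controls were DMSO wells with enzyme for no effect and DMSO wells lacking enzyme for full effect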
# SENP8 block-1 = inhibitors of human SENP8 protease | recombinant SENP8, Nedd8 substrate fluorescence | inhibition, % at 20 µM | 0.64% of 360,000 active | AID 602440; in the data active = inhibition mostly above about 40%, no sharp cut-off; inactive = mostly below about 27%
# SENP8 block-2 = inhibitors of human SENP8 protease | inhibition, % at 10 µM | Q96LD8 | purified SENP8, Z-RLRGG-aminoluciferin cleavage, luminescence | 1.2% of 330,000 active; in the data active = inhibition above about 50%
# HSP90 refold inh = blocks HSP90-mediated luciferase refolding in reticulocyte lysate; Rabbit reticulocyte lysate, luciferase refolding luminescence, 3 h; inhibition, % at 5.6 µM; 0.91% of 290,000 active; AID 1789;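 active = inhibition above the screen-wide mean plus 3 SD, computed separately per campaign, cut at about 16% in these data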;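 note: 0% = DMSO wells and 100% = 60 µM geldanamycin wells; inhibitors lower the luminescence because luciferase stays unfolded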
# SENP7 block = inhibitors of human SENP7 protease | Q9BQF6 | recombinant SENP7, Z-RLRGG-aminoluciferin luminescence, 40 min | inhibition, % at 5 µM | 1.5% of 330,000 active | AID 434973;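 active = inhibition above about 50% at the single test dose, limit read from the data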;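 note: plate controls were DMSO with enzyme for no effect and no enzyme buffer wells for full effect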
# SENP1 inh = SENP1 (human) catalytic domain inhibition. 0.21% of 360,000 active. Q9P0U3. recombinant SENP1 catalytic domain, CyPet-SUMO1-YPet FRET cleavage. inhibition, % at 10 µM;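 active = inhibition at least 30% at 10 µM, raw YFP signal under a set limit, fluorescence ratio 0.5 to 1.5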;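 note: 0% = enzyme with DMSO and 100% = no enzyme wells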
# Target sequence (Q9P0U3 419-644 limits assumed): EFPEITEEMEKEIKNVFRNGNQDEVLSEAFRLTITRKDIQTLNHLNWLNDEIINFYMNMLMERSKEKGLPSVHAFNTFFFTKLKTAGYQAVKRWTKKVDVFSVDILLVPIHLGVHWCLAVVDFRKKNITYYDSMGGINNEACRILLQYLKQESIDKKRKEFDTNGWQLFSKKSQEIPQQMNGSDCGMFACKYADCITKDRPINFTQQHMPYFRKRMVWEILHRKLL
#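 Test system: hSENP1 catalytic domain, recombinant; Amount: 20 pM final SENP1 enzyme; Medium: Tris pH 8 buffer plus EDTA, NaCl, BME, BSA, NP40, catalase; Schedule: 50 min enzyme reaction, room temperature, light-protected; Technique: FRET fluorescence in CFP and YFP emission channels; Controls: no-enzyme wells low, DMSO-plus-enzyme wells high control.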
# SENP8 confirm = human SENP8 inhibition, confirmed; shares compounds with SENP7 block; Recombinant SENP8, Z-RLRGG-aminoluciferin luminescence, 60 min; inhibition, % at 12.5 µM; 40% of 6,200 active;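 active = mean inhibition across replicates above about 50%, limit read from the data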
# SENP6 conf = confirmation of human SENP6 protease inhibitors; inhibition, % at 12.5 µM; 58% of 6,200 active; AID 488915; recombinant SENP6, Z-RLRGG-aminoluciferin luminescence; shares compounds with SENP7 block
# SENP7 confirm = confirmation of human SENP7 protease inhibitors | inhibition, % at 12.5 µM | shares compounds with SENP7 block | recombinant SENP7, Z-RLRGG-aminoluciferin luminescence, 40 min | 69% of 6,200 active
# Casp3 SENP sel = inhibits human caspase-3 in SENP selectivity test; 60% of 6,200 active; purified caspase-3, Z-DEVD-aminoluciferin luminescence, 60 min; shares compounds with SENP7 block; inhibition, % at 12.5 µM;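 active = mean inhibition above about 50%, limit read from the data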;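 note: plate controls were enzyme with DMSO for no effect and wells without caspase-3 for full effect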
# Target sequence (P42574 28-227 limits assumed): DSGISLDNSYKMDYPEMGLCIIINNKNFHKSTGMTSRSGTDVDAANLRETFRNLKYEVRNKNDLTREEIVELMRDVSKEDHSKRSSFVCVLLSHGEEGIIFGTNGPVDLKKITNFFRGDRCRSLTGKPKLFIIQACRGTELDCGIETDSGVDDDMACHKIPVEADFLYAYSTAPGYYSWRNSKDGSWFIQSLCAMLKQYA
# SENP luc ctr = interferes with luciferase luminescence in SENP counter-screen; inhibition, % at 12.5 µM; shares compounds with SENP7 block; 39% of 6,200 active; AID 488919; Pre-incubated SENP8/Z-RLRGG-aminoluciferin, luciferase luminescence interference;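 active = mean inhibition above about 50% when retested at one dose, limit read from the data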;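 note: plate controls were DMSO wells with completed reaction for no effect and substrate without enzyme for full effect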
# * marks the source's active call; other numbers are inactive results; · = no result shown.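 Rule for the calls, unless noted: active = mean inhibition above about 50% in the one-dose retest (limit read from the data); inactive = the rest.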
SMILES,SENP6 block,SENP8 block-1,SENP8 block-2,HSP90 refold inh,SENP7 block,SENP1 inh,SENP8 confirm,SENP6 conf,SENP7 confirm,Casp3 SENP sel,SENP luc ctr
COCCNC(=O)CN(C(=O)c1ccc(N2CCCC2)nc1)c1ccc(F)c(Cl)c1,50.7*,-5.0,56.1*,-1.5,1.4,1.6,13.3,9.9,12.2,4.2,7.1
CCOC(=O)N1CCC(NS(=O)(=O)c2ccc(NC(C)=O)c(Cl)c2)CC1,-5.3,8.2,2.1,4.4,-8.4,3.1,·,·,·,·,·
Cc1ccc(C(=O)Nc2ccc(O)cc2C(=O)O)cc1,63.0*,12.4,35.0,2.7,42.1,1.1,61.8*,57.6*,82.9*,74.9*,64.3*
CCN1CCN(C(=O)CN(c2cc(OC)ccc2OC)S(C)(=O)=O)CC1,-14.8,23.9,-3.8,0.2,-9.0,-0.3,·,·,·,·,·
OCCC1CN(Cc2cccc3c2OCO3)CCN1C1CCCC1 (stereo not given),-0.6,1.3,-1.0,-4.5,2.2,-1.1,·,·,·,·,·
CCN1CCN(C2=C(NS(=O)(=O)c3ccc(C)cc3)C(=O)c3ccccc3C2=O)CC1,51.9*,42.9*,30.2,0.1,21.1,-5.1,-4.0,26.0,6.5,2.6,-4.1
N#C/C(=C\c1c(N2CCC(C(N)=O)CC2)nc2ccccn2c1=O)S(=O)(=O)c1ccc(Cl)cc1,2.6,-32.3,-10.4,2.9,-9.2,-35.0,·,·,·,·,·
CCOc1ccc(-c2nc(-c3cccnc3)no2)cc1,72.5*,31.9,85.1*,2.2,94.8*,3.6,5.2,73.0*,90.6*,74.4*,32.6
Oc1[nH]c2ccccc2c1N=Nc1ccc(F)cc1,78.3*,23.2,68.8*,-0.6,89.2*,-8.4,-17.6,64.5*,66.9*,25.7,-5.5
Cc1cccc(NC(=O)c2ccccc2OCC(=O)N2CCCC2)c1C,-3.8,·,0.8,1.1,1.6,·,·,·,·,·,·
COc1cccc(-c2nc3ccc(O)cc3c(=O)o2)c1,88.6*,-35.8,73.7*,-5.1,87.1*,-7.5,-5.7,80.8*,96.3*,80.0*,87.1*
COc1ccc(/C=C/c2nc(-c3ccccc3O)n[nH]2)cc1OC,67.1*,-117.1,-3.6,-4.4,43.0,1.5,65.4*,62.9*,85.2*,19.4,48.3
Cc1nn(C(=O)c2ccc3c(c2)OCO3)c(N)c1-c1ccccc1,83.0*,8.5,59.2*,10.8,65.1*,8.5,4.8,77.8*,96.2*,68.3*,37.1
Cc1ccc2ccc(C3C(=O)c4ccccc4C3=O)nc2c1,53.3*,27.7,52.3*,-0.6,-4.9,14.9,36.7,38.3,34.3,58.1*,4.2
Cc1ccc2sc(-c3ccc(NC(=O)/C=C\C(=O)O)cc3)nc2c1,72.2*,-453.0,54.7*,10.4,18.2,-68.1,-12.9,4.2,6.3,8.8,15.0
O=C(COc1ccc2c(c1)CCC2)NCc1ccccc1,5.2,10.9,-3.4,-8.8,-6.7,-1.0,·,·,·,·,·
Cc1ccc(C(=O)Nc2ccc3ccccc3n2)cc1,86.3*,10.9,79.9*,7.0,86.0*,0.6,88.4*,87.5*,96.7*,82.2*,77.1*
Cn1cc(/C=C2\SC(=O)N(c3ccccc3)C2=O)c2ccccc21,-16.4,6.5,-14.1,2.8,-13.2,-40.4,·,·,·,·,·
O=C(COc1ccc(Cc2ccccc2)cc1)c1ccc(F)cc1,59.9*,1.1,26.3,3.6,52.0*,1.7,19.3,36.1,50.8*,24.7,10.9
COc1ccc(-n2c(-c3ccc(Br)cc3)c[n+]3c2SC(C)C3)cc1 (stereo not given),8.4,17.8,0.6,-4.7,3.9,4.3,·,·,·,·,·
